From ChEMBL document CHEMBL1153716, “Constrained peptidomimetics reveal detailed geometric requirements of covalent prolyl oligopeptidase inhibitors” (J Med Chem, 2009) come the findings set out here.

Assay [1] concerns the target Dipeptidyl peptidase 4 (Homo sapiens) (UniProt P27487). The assay can be described thus: Inhibition of DPP4 in intact human fibroblasts assessed as blockade of Gly-Pro-AMC substrate hydrolysis at 100 uM by fluorimetric assay. The essentials: (§1)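 Confluent intact human glioblastoma (LN18, LN229, LNZ308), brain endothelial HCEC, or lung PO03 and skin PG98/5 fibroblast monolayers kept in PBS (pH 7.2-7.4) without detergent. Compound was diluted from methanol stock into water and preincubated 5-10 min at room temperature. Gly-Pro-AMC was then added and hydrolysis read by fluorescence. Duplicate wells.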

The target in assay [2] is T1, Prolyl endopeptidase (Homo sapiens) (UniProt P48147).
T1 sequence (whole entry): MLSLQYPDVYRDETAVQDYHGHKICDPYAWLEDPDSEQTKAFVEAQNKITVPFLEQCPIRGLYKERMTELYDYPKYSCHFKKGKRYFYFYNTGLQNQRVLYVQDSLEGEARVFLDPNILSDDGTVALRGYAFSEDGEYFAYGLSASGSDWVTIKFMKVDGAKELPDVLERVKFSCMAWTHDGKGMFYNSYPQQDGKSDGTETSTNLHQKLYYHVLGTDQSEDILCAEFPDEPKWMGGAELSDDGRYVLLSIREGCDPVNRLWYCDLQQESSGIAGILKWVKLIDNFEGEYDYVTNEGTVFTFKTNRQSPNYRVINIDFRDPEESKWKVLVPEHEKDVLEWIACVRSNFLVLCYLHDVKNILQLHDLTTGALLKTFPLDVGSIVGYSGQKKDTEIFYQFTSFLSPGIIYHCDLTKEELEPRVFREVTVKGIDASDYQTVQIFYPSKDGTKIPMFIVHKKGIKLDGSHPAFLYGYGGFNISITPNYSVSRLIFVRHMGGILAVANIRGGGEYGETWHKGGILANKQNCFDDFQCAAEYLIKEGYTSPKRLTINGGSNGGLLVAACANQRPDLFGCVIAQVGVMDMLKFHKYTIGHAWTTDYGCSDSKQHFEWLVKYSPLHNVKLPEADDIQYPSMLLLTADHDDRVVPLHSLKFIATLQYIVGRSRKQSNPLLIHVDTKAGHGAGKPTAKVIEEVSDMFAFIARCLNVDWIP
Description: Inhibition of prolyl oligopeptidase in intact human brain derived endothelial cells assessed as blockade of Z-Gly-Pro-AMC substrate hydrolysis at 100 uM by fluorimetric assay. The settings on record: Endothelial cell. Format: cell-based. The essentials: (§2)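 Intact confluent human glioblastoma (LN18, LN229, LNZ308), brain endothelial HCEC, or lung PO03 and skin PG98/5 fibroblast monolayers in PBS (pH 7.2-7.4), cells grown beforehand in DMEM with 10% FCS. Compound was diluted from methanol stock into water and preincubated 5-10 min at room temperature. Z-Gly-Pro-AMC was then added and read fluorimetrically. Duplicate wells.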

In assay [3] the target is T1, Prolyl endopeptidase (Homo sapiens). Description: Inhibition of prolyl oligopeptidase in intact human fibroblasts assessed as blockade of Z-Gly-Pro-AMC substrate hydrolysis at 100 uM by fluorimetric assay. Summed up: as §2
Assay [4] deals with Dipeptidyl peptidase 4 (Homo sapiens) (UniProt P27487). Description: Inhibition of DPP4 in intact human astrocyte derived cells assessed as blockade of Gly-Pro-AMC substrate hydrolysis at 100 uM by fluorimetric assay. The essentials:
as §1

Assay [5] has the same target. Description: Inhibition of DPP4 in human brain derived endothelial cell extracts assessed as blockade of Gly-Pro-AMC substrate hydrolysis at 100 uM by fluorimetric assay. Format: cell-free. Summed up:
(§3)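 Confluent human cells (glioblastoma LN18, LN229, LNZ308; brain endothelial HCEC; lung PO03 or skin PG98/5 fibroblasts) grown in DMEM with 4.5 g/L glucose and 10% FCS, then lysed in PBS (pH 7.2-7.4) containing 0.1% Triton X-100. Compound was diluted from methanol stock into water and preincubated 5-10 min at room temperature. Gly-Pro-AMC was then added. Duplicate wells.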

For assay [6] the target is unchanged. Description: Inhibition of DPP4 in intact human brain derived endothelial cells assessed as blockade of Gly-Pro-AMC substrate hydrolysis at 100 uM by fluorimetric assay. It is filed as cell-based. As to conditions: Endothelial cell. The essentials: as §1
Assay [7] concerns the target T1, Prolyl endopeptidase (Homo sapiens). Description: Inhibition of prolyl oligopeptidase in human fibroblast extracts assessed as blockade of Z-Gly-Pro-AMC substrate hydrolysis at 100 uM by fluorimetric assay. The essentials: (§4)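 Confluent human glioblastoma (LN18, LN229, LNZ308), brain endothelial HCEC, or lung PO03 and skin PG98/5 fibroblasts extracted in PBS with 0.1% Triton X-100. Compound was diluted from methanol stock into water and preincubated 5-10 min at room temperature. Z-Gly-Pro-AMC was then added and read by fluorescence. Duplicate wells.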

Assay [8] shares this target. The assay can be described thus: Inhibition of prolyl oligopeptidase in intact human astrocyte derived cells assessed as blockade of Z-Gly-Pro-AMC substrate hydrolysis at 100 uM by fluorimetric assay. Summed up:
as §2

The target in assay [9] is Dipeptidyl peptidase 4 (Homo sapiens) (UniProt P27487). The assay can be described thus: Inhibition of DPP4 in human astrocyte derived cell extracts assessed as blockade of Gly-Pro-AMC substrate hydrolysis at 100 uM by fluorimetric assay. The essentials:
as §3

Assay [10] deals with T1, Prolyl endopeptidase (Homo sapiens). Description: Inhibition of prolyl oligopeptidase in human astrocyte derived cell extracts assessed as blockade of Z-Gly-Pro-AMC substrate hydrolysis at 100 uM by fluorimetric assay. The essentials: as §4
For assay [11] the target is unchanged. Description: Inhibition of prolyl oligopeptidase in human brain derived endothelial cell extracts assessed as blockade of Z-Gly-Pro-AMC substrate hydrolysis at 100 uM by fluorimetric assay. It is filed as cell-free. The essentials: as §4
Assay [12] deals with Dipeptidyl peptidase 4 (Homo sapiens) (UniProt P27487). Description: Inhibition of DPP4 in human fibroblast extracts assessed as blockade of Gly-Pro-AMC substrate hydrolysis at 100 uM by fluorimetric assay. Summed up: as §3

Each structure is given as a SMILES string. Active and inactive are the calls of the source. The calls are words filed in the database; no cut-off is given here.

Dipeptidyl peptidase 4 (Homo sapiens), sequence (P27487 whole entry, looked up): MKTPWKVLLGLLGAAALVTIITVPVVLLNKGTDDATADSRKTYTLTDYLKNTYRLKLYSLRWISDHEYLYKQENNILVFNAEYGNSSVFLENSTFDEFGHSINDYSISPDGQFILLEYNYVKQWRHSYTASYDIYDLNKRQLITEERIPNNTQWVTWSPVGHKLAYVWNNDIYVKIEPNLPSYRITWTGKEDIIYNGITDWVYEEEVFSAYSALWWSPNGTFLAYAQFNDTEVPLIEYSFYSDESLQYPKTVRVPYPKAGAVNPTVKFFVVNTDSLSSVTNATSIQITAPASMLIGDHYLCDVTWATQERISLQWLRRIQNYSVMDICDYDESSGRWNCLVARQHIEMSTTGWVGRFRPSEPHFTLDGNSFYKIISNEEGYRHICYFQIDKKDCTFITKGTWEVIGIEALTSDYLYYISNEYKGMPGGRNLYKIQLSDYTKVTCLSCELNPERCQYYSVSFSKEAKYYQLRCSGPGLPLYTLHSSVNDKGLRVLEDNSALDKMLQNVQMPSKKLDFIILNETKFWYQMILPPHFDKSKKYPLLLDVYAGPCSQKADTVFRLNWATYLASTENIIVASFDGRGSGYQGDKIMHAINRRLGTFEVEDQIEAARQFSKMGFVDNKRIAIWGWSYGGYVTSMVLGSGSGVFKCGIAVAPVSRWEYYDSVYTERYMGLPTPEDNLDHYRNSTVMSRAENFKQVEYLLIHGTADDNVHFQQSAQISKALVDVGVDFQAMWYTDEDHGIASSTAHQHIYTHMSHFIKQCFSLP

What is called inhibition is the relative decrease from the control value, in per cent. `N#C[C@H]1CS[C@@H]2C[C@H](NC(=O)OCc3ccccc3)C(=O)N12`: the inhibition result in [1], in assay [2], in assay [3], in [4], in assay [5] and in assay [6] was “inactive” throughout. In addition, the inhibition entry in assay [7], in [8], in [9] and in [12] was “inactive” in each case. The inhibition in assay [10] and in assay [11] was 10% in each case.
For the molecule `N#C[C@@H]1CS[C@H]2CC[C@H](NC(=O)OCc3ccccc3)C(=O)N12`, the inhibition result in [1], in assay [4], in [5], in assay [6], in assay [9] and in assay [12] was “inactive” throughout. Besides, the inhibition in assay [2] is 10%; in [3] it was over 50%; in assay [7] it was over 50%; in assay [8], over 50%; in assay [10], over 50%; in assay [11], over 50%.
For `NC(=O)[C@@H]1CS[C@H]2C[C@@H](NC(=O)OCc3ccccc3)C(=O)N21`, the inhibition entry in assay [1], in assay [2], in assay [3], in [4], in assay [5] and in [6] was “inactive” throughout. Also, the inhibition result in [7], in [8], in assay [9], in assay [10], in assay [11] and in [12] was “inactive” each time.
Turning to `N#C[C@H]1CCCN1C(=O)CNC(=O)OCc1ccccc1`, the inhibition entry in assay [1], in assay [4], in assay [5], in assay [6], in assay [9] and in assay [12] was “inactive” in each case.
Turning to `COC(=O)[C@@H]1CS[C@H]2C[C@H](NC(=O)OCc3ccccc3)C(=O)N21`, the inhibition result in assay [1], in [2], in assay [4], in [5], in assay [6] and in assay [8] was “inactive” each time. In addition, the inhibition entry in assay [9], in [11] and in [12] was “inactive” throughout. For the same molecule, the inhibition in [3], in assay [7] and in [10] was 10% throughout.
On to `N#C[C@@H]1CS[C@H]2C[C@H](NC(=O)OCc3ccccc3)C(=O)N12`, for which the inhibition entry in assay [1], in assay [4], in assay [5], in [6], in assay [8] and in assay [9] was “inactive” each time. Moreover, the inhibition result in assay [12] is “inactive”. The inhibition in assay [2] was 10%; in assay [3] it was 10%; in [7] it was 10%; in [10] it was 10%; in [11], over 50%.
Consider `C[C@H](NC(=O)OCc1ccccc1)C(=O)N1CCC[C@H]1C#N`, for which the inhibition entry in assay [1], in assay [4], in [5], in assay [6], in assay [9] and in [12] was “inactive” throughout.
In the case of `N#C[C@@H]1CCCN1C(=O)CNC(=O)OCc1ccccc1`, the inhibition result in assay [1], in assay [4], in assay [5], in [6], in assay [9] and in assay [12] was “inactive” in each case.
Consider `N#C[C@@H]1CS[C@H]2CC[C@@H](NC(=O)OCc3ccccc3)C(=O)N12`, for which the inhibition entry in assay [1], in [4], in [5], in assay [6], in [9] and in [12] was “inactive” each time. Further, the inhibition in assay [2], in assay [3], in assay [7], in [8], in [10] and in [11] was over 50% throughout.
In the case of `N#CC1CCCCN1C(=O)CNC(=O)OCc1ccccc1` (racemic), the inhibition result in assay [1], in [2], in assay [3], in [4], in [5] and in assay [6] was “inactive” in each case. The inhibition result in assay [9] and in assay [12] was “inactive” throughout. Also, the inhibition in assay [7] was 10%; in [8] it was 10%; in assay [10] it was over 50%; in assay [11], 10%.
As for `N#C[C@@H]1CCCN1C(=O)OCc1ccccc1`, the inhibition result in [1], in [2], in assay [4], in [5], in assay [6] and in assay [7] was “inactive” each time. The inhibition entry in [8], in assay [9], in assay [10] and in [12] was “inactive” throughout. Also, the inhibition in assay [3] and in assay [11] was 10% each time.
Consider `N#C[C@@H]1CCCN1`, for which the inhibition entry in assay [1], in [2], in assay [3], in [4], in assay [5] and in [6] was “inactive” throughout. For the same molecule, the inhibition entry in [7], in assay [8], in assay [9], in assay [10] and in assay [11] was “inactive” each time.
With `C[C@@H](NC(=O)OCc1ccccc1)C(=O)N1CCC[C@H]1C#N`, the inhibition entry in assay [1], in assay [4], in assay [5], in assay [6], in assay [9] and in [12] was “inactive” throughout.
